Assay outcomes from PubChem BioAssay.
Jurkat viability: cytotoxicity toward Jurkat T cells, primary screen, cytotoxicity control, cell-based, Jurkat E6.1, 60K MLSMR library; Jurkat E6.1 viability, ATP luminescence, 48 h; inhibition, % at 4 µM; 1.2% of 56,000 active; AID 463, 2006;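 active = inhibition above the mean inhibition of all tested compounds plus 3 SD, cut at about 28% in these data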
SKBR3 24h inh: SK-BR-3 proliferation inhibitors, primary screen, cell-based, human, 24 h. SK-BR-3 viability, CellTiter-Glo ATP luminescence; stronger effect = lower value. viability, % at 10 µM. 0.47% of 41,000 active. AID 847, 2007;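 active = viability at or below the median of all test compounds minus 3 SD, in both replicates if run twice, cut at about 45% in these data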
S1P1 ag pot: S1P1 agonists and agonism potentiators, primary screen, cell-based, primary and confirmation screens, CRE-bla reporter; S1P1 CRE-bla cells, forskolin, beta-lactamase FRET, potentiator mode; S1P1 agonist co-added at EC20, 2 nM; 100% = saturating reference agonist, 0% = basal; activation, % at 9.5 µM; Sphingosine 1-phosphate receptor 1 (Homo sapiens), P21453; 0.57% of 56,000 active;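 active = activation above a cutoff set at the mean activation of all tested compounds plus 3 SD, cut at about 54% in these data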;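 also: forskolin at 4 µM as EC80 and the EC20 agonist is SEW2871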
Target sequence (P21453 whole entry, looked up): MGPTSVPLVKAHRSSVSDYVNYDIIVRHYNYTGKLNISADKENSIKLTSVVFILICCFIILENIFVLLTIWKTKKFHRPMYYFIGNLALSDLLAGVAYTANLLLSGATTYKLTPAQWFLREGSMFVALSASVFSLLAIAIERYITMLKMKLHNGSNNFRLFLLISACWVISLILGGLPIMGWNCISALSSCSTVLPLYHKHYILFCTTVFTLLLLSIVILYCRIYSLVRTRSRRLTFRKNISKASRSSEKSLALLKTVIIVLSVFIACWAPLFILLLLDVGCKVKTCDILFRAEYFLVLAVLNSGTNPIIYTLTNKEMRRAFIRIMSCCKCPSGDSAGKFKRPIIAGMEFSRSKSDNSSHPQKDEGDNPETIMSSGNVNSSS
HEK293 NFkB inh: inhibitors of PMA/ionomycin-induced NF-kB reporter, primary screen, antigen receptor NF-kB inhibitor project, cell-based, HEK-293 luciferase reporter, luminescence. 0.21% of 62,000 active. HEK-293 NF-kB luciferase reporter. AID 465, 2006. inhibition, % at 3 µM;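 active = inhibition above the mean of all tested compounds plus 3 SD, cut at about 40% in these data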
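System: NF-kB luciferase reporter HEK-293 cells | Replication: Single test | Control set: DMSO vs reference inhibitor | Evaluation: % inhibition | Schedule: 1 h pretreatment, 16 h stimulation, 37 °C | Probe or stimulus: PMA with ionomycin | Compound dosing: One dose, 3 µM | Detection: Luciferase luminescence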
Each line names hits and unclear results; the compound was inactive in the other large screens. The list is not random: actives were taken first. Their share in the collection is about 1.9%.

O=C(OCn1nnc2ccccc2c1=O)c1cc2ccccc2o1	none (no result: SKBR3 24h inh)
Cn1nnnc1Sc1nc(-c2cccnc2)nc2ccccc12	none (no result: SKBR3 24h inh)
CCOC(=O)c1ccc2c(c1)nc(SCc1cn3ccsc3n1)n2CC	none
CCC(=O)Nc1nnc(-c2ccco2)o1	none (no result: SKBR3 24h inh)
CC(C)CCOc1ccc(Cl)cc1CN1CCOCC1	none (no result: Jurkat viability, HEK293 NFkB inh)
O=C(CCc1nc(-c2ccccc2F)no1)Nc1ccc(Oc2ccccc2)cc1	S1P1 ag pot 127.5
CCC1CCCCN1c1nc2c(c(=O)n(C)c(=O)n2C)n1CCSc1nc2ccccc2o1 (stereo not drawn)	none (no result: SKBR3 24h inh)
CCCCn1c(SCC(=O)c2ccc(OC)cc2OC)nc2cc(S(N)(=O)=O)ccc21	none (no result: SKBR3 24h inh)
COc1cccc(C2=CC(c3cc(OC)ccc3OC)n3nnnc3N2)c1 (stereo not drawn)	Jurkat viability 90.2
O=C(NCc1ccc2c(c1)OCO2)C1CCN(C(=O)Nc2ccc(Cl)cc2)CC1	none
O=C(COc1ccccc1)NCC(c1cccs1)N1CCOCC1 (stereo not drawn)	none (no result: Jurkat viability, SKBR3 24h inh, S1P1 ag pot)
O=C(NCc1ccc(Cl)cc1)c1noc2c1CCCCC2	none
Cc1cc(C(=O)CSc2n[nH]c(N)n2)c(C)n1-c1cccc(F)c1	none (no result: SKBR3 24h inh)
COc1ccc(S(=O)(=O)N(CC(=O)NCc2ccco2)C2CCCCC2)cc1OC	none
COc1ccccc1C1CC(=O)Nc2cc3c(cc21)OCCO3 (stereo not drawn)	Jurkat viability 92
Cc1nnc2ccc(Oc3ccc(-c4ccccc4)cc3)nn12	S1P1 ag pot 68
COc1ccc(Cc2nc(-c3ccc(-n4cccc4)cc3)no2)cc1OC	S1P1 ag pot 66 (no result: SKBR3 24h inh)
O=C(NCC(c1cccs1)N1CCOCC1)c1ccc(Cl)s1 (stereo not drawn)	Jurkat viability 95.0 (no result: SKBR3 24h inh)
CCOc1cc(-c2nc(-c3ccc(OC)cc3)no2)cc(OCC)c1OCC	none
Cc1ccc2cc(CN(Cc3ccco3)C(=O)c3cccs3)c(=O)[nH]c2c1	Jurkat viability 92.5
CC(C)CC(c1nnnn1Cc1ccccc1)N1CCN(C(=O)c2ccco2)CC1 (stereo not drawn)	none (no result: SKBR3 24h inh)
O=C(C1CCC1)N1CCc2cc(S(=O)(=O)Nc3ccc4c(c3)OCCO4)ccc21	S1P1 ag pot 115 (no result: SKBR3 24h inh)
Cc1ccc(C2Nc3ccccc3C(=O)N2Cc2ccco2)cc1 (stereo not drawn)	none
Cn1cnnc1SCC(=O)Nc1sc2c(c1C#N)CCCCC2	none (no result: SKBR3 24h inh)
CNC(=O)CCc1nc(-c2ccc(C(C)(C)C)cc2)no1	HEK293 NFkB inh 70
Cc1cc(/C=N/n2cnnc2)c(C)n1-c1cc(Cl)ccc1Cl	none
Cc1cc(C)c2ccc(C)[n+]([O-])c2c1O	none (no result: SKBR3 24h inh)
c1ccc(CCNc2ncnc3nc[nH]c23)cc1	none
CCc1nc(SCC(=O)Nc2ccnc3ccccc23)n[nH]1	none
CSc1cccc(NC(=O)CSc2nc3ccccc3o2)c1	none
COc1ccc(-c2nc(-c3cccc(C)c3)no2)cc1OC	S1P1 ag pot 108
CCCCn1c(SCc2c(C)noc2C)nc2cc(S(N)(=O)=O)ccc21	HEK293 NFkB inh 42 (no result: SKBR3 24h inh)
Cc1cc(C(=O)CSc2nnnn2C)c(C)n1-c1cccc(F)c1	S1P1 ag pot 93.3 (no result: SKBR3 24h inh)
CC(C)Oc1ccccc1C1CC(=O)Nc2cc3c(cc21)OCCO3 (stereo not drawn)	Jurkat viability 98
COc1ccccc1N1CCN(C(=O)c2c(-c3ccccc3)noc2C)CC1	Jurkat viability 87.9 (no result: SKBR3 24h inh)
CCOC(=O)N1CCN(C(=O)CCSc2ccccc2)CC1	none (no result: Jurkat viability, S1P1 ag pot)
COC(=O)C1=C(N)Oc2cc(C)oc(=O)c2C1c1ccncc1 (stereo not drawn)	none (no result: Jurkat viability, HEK293 NFkB inh)
O=C(Nc1cccc2nsnc12)C1CC(=O)N(c2ccccc2)C1 (stereo not drawn)	SKBR3 24h inh 42
Cc1cccc(N2CCN(C(=O)c3cc4c(C)nc5ccccc5c4o3)CC2)c1C	none (no result: SKBR3 24h inh)
CCc1cc(-c2[nH]ncc2-c2ccc3c(c2)OCO3)c(O)cc1O	S1P1 ag pot 69 (no result: SKBR3 24h inh)
Cc1onc(-c2ccccc2)c1C(=O)N1CCCN(C(=O)c2c(-c3ccccc3)noc2C)CC1	none
Cc1ccc2nc(-c3ccccc3)cn2c1	HEK293 NFkB inh 70.8 (no result: SKBR3 24h inh)
Oc1c(C(Nc2ccccn2)c2ccccn2)ccc2cccnc12 (stereo not drawn)	none (no result: SKBR3 24h inh)
COCCCN1C(=O)c2[nH]nc(-c3ccccc3O)c2C1c1cccc(Cl)c1 (stereo not drawn)	Jurkat viability 90
CC(C)(C)c1ccc(-c2noc(CCC(N)=O)n2)cc1	HEK293 NFkB inh 86
CS(=O)(=O)c1nc(-c2cccs2)cc(C(F)(F)F)n1	SKBR3 24h inh 21.8 (no result: Jurkat viability, S1P1 ag pot)
CNC(=O)c1ccccc1NC(=O)c1cccc(S(=O)(=O)N2CCC(C)CC2)c1	SKBR3 24h inh 43
O=C(Nc1ccc(SC(F)F)cc1)c1ccc2nccnc2c1	Jurkat viability 32.3
CC(=O)N1CCC(O)(c2cccc(C(F)(F)F)c2)CC1	none
O=C(NCc1cccnc1)C1CCCN(S(=O)(=O)c2ccccc2)C1 (stereo not drawn)	none
O=C(Nc1ccc(Cl)cn1)c1cccc(F)c1	Jurkat viability 85
CCCc1nc(SCC(=O)N2CCC(Cc3ccccc3)CC2)c2c(=O)n(C)c(=O)n(C)c2n1	none (no result: SKBR3 24h inh)
CCOC(=O)C(C)Oc1cccc2c(=O)n(CC(=O)Nc3ccc4c(c3)OCCO4)ccc12 (stereo not drawn)	none (no result: SKBR3 24h inh)
Cc1cc(NC(=O)CSc2nc(-c3cccs3)cc(C(F)(F)F)n2)no1	Jurkat viability 74.1
COC(=O)c1cc2sccc2n1CC(=O)N1CCCc2ccccc21	none (no result: SKBR3 24h inh)
CCOc1cc(-c2nc(-c3ccncc3)no2)cc(OCC)c1OCC	none
Cn1c(N2CCOCC2)nc(-c2ccccc2)c1-c1ccccc1	none
O=C(CC(=O)c1ccccc1O)c1cccc(F)c1	Jurkat viability 68.9 (no result: SKBR3 24h inh)
COc1ccc(CCNc2nnc(Sc3nnnn3-c3ccccc3)s2)cc1OC	Jurkat viability 99 (no result: SKBR3 24h inh)
Cc1cc(NC(=O)CSc2nc(-c3ccco3)cc(C(F)(F)F)n2)n(-c2ccccc2)n1	Jurkat viability 32.6
Cn1c(C(=O)NCCCN2CCCC2=O)cc2c(=O)n3ccccc3nc21	none
Cc1ccsc1C=Nc1ccc(O)cc1	Jurkat viability 48 (no result: SKBR3 24h inh)
CCC/C(O)=C1\C(=O)CC(C)(C)CC1=Nc1ccc(OC)cc1OC	Jurkat viability 86.5
CC(C)C(=O)Nc1ccc(NC(=O)c2cccc(F)c2)cn1	none (no result: SKBR3 24h inh)
N=c1c2c(n(Cc3ccccc3)c3c1CCC3)CCC2	Jurkat viability 64
CCC(=O)N1CCc2cc(S(=O)(=O)Nc3ccc4c(c3)OCCO4)ccc21	none (no result: Jurkat viability, SKBR3 24h inh, S1P1 ag pot)
COc1ccc(-c2[nH]ncc2-c2ccc3c(c2)OCCO3)c(O)c1	S1P1 ag pot 91
O=C(COC(=O)c1cc(S(=O)(=O)N2CCOCC2)ccc1Cl)Nc1ccc2c(c1)OCO2	none (no result: SKBR3 24h inh)
Cn1c(C(=O)O)c(CC(=O)Nc2ccccc2F)c2ccccc21	SKBR3 24h inh 30.1
O=C(CSc1nnc(Cn2nnc3ccccc32)o1)N(Cc1ccc(F)cc1)c1ccccc1	Jurkat viability 98, S1P1 ag pot 68
